{"source": "ChEMBL document CHEMBL1671633", "about": "(Antimicrob Agents Chemother, 2008)", "key": {"[1]": {"tested_on": "Homo sapiens", "assay": "Toxicity in healthy human assessed as incidence of adverse events at 400 mg, po qd coadministered with 900 mg, po thrice weekly of rifapentine on day 5 post compound dose measured on day 19 post compound dose", "assay_type": "organism-based", "conditions": "in vivo", "procedure,_shortened": "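Doses were given after a continental breakfast, with no other medications, alcohol or smoking allowed. Adherence was tracked by pill counts and medication diaries, and adverse events were recorded during and after dosing.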"}, "[2]": {"tested_on": "Homo sapiens", "assay": "AUC (0 to 48 hrs) in healthy human assessed as 25-desacetyl-rifapentine level at 900 mg, po administered as a single dose measured on day 5 post compound dose by HPLC", "assay_type": "ADME, organism-based, Plasma", "parameters": "dose 900 mg, time < 48 hr, route oral", "conditions": "in vivo", "procedure,_shortened": "(§1)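 Blood was drawn predose and at 2, 4, 6, 8, 10, 12, 24, 34 and 48 h after the first dose (day 5), and again on day 19 after 7 thrice-weekly doses (72-h sampling). Rifapentine and 25-desacetyl-rifapentine were measured by validated HPLC-UV with trimipramine as internal standard. Parameters came from noncompartmental analysis, with AUC truncated at 48 h.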"}, "[3]": {"assay": "AUC (0 to 24 hrs ) in healthy human at 400 mg, po qd measured on day 4 by HPLC", "assay_type": "ADME, organism-based", "parameters": "time < 24 hr, dose 400 mg, route oral", "conditions": "plasma"}, "[4]": {"tested_on": "Homo sapiens", "assay": "Tmax in healthy human assessed as 25-desacetyl-rifapentine level at 900 mg, po administered as a single dose measured on day 5 post compound dose by HPLC", "assay_type": "ADME, organism-based", "conditions": "in vivo", "procedure,_shortened": "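Healthy volunteers took a single oral 900 mg rifapentine dose on day 5, after a continental breakfast (750 kcal, 20% fat), alongside ongoing 400 mg daily MXF. Plasma was sampled predose and at 2, 4, 6, 8, 10, 12, 24, 34 and 48 h. 25-desacetyl-RPT was measured by validated HPLC with UV detection and trimipramine internal standard. Tmax was derived noncompartmentally.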"}, "[5]": {"assay": "AUC (0 to 24 hrs ) in healthy human at 400 mg, po qd coadministered with 900 mg, po thrice weekly of rifapentine on day 5 post compound dose measured on day 19 post compound dose by HPLC", "assay_type": "ADME, organism-based", "parameters": "time < 24 hr, dose 400 mg, route oral", "conditions": "plasma"}, "[6]": {"tested_on": "Homo sapiens", "assay": "AUC (0 to 48 hrs) in healthy human assessed as 25-desacetyl-rifapentine level at 900 mg, po thrice weekly measured on day 19 post compound dose by HPLC", "assay_type": "ADME, organism-based, Plasma", "parameters": "dose 900 mg, time < 48 hr, route oral", "conditions": "in vivo", "procedure,_shortened": "as §1"}, "[7]": {"assay": "Tmax in healthy human at 400 mg, po qd measured on day 4 by HPLC", "assay_type": "ADME, organism-based", "conditions": "in vivo", "procedure,_shortened": "(§2)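 Healthy volunteers took oral MXF 400 mg once daily with a continental breakfast (750 kcal, 20% fat). Sampling was on day 4 (after four doses, MXF alone) or on day 19 (with 900 mg RPT thrice weekly added from day 5; 72-h sampling). Plasma MXF was measured by validated HPLC with fluorescence detection (standard curve 0.20–15 µg/ml). Tmax was derived noncompartmentally.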"}, "[8]": {"assay": "Tmax in healthy human at 400 mg, po qd coadministered with 900 mg, po thrice weekly of rifapentine on day 5 post compound dose measured on day 19 post compound dose by HPLC", "assay_type": "ADME, organism-based", "conditions": "in vivo", "procedure,_shortened": "as §2"}, "[9]": {"assay": "Cmax in healthy human at 400 mg, po qd coadministered with 900 mg, po thrice weekly of rifapentine on day 5 post compound dose measured on day 19 post compound dose by HPLC", "assay_type": "ADME, organism-based", "parameters": "dose 400 mg, route oral", "conditions": "in vivo"}, "[10]": {"assay": "AUC (0 to 48 hrs) in healthy human at 900 mg, po administered as a single dose measured on day 5 post compound dose by HPLC", "assay_type": "ADME, organism-based", "parameters": "time < 48 hr, dose 900 mg, route oral", "conditions": "plasma", "procedure,_shortened": "as §1"}, "[11]": {"tested_on": "Homo sapiens", "assay": "Volume of distribution in healthy human at 900 mg, po administered as a single dose measured on day 5 post compound dose by HPLC", "assay_type": "ADME, organism-based", "conditions": "in vivo", "procedure,_shortened": "as §1"}, "[12]": {"tested_on": "Homo sapiens", "assay": "Ratio of Volume of distribution in healthy human at 900 mg, po thrice weekly measured on day 19 post compound dose to Volume of distribution in healthy human at 900 mg, po administered as a single dose measured on day 5", "conditions": "in vivo"}, "[13]": {"assay": "Cmax in healthy human at 900 mg, po thrice weekly measured on day 19 post compound dose by HPLC", "assay_type": "ADME, organism-based", "parameters": "dose 900 mg, route oral", "conditions": "in vivo", "procedure,_shortened": "as §1"}, "[14]": {"tested_on": "Homo sapiens", "assay": "Ratio of AUC (0 to 48 hrs) in healthy human at 900 mg, po thrice weekly measured on day 19 post compound dose to AUC (0 to 48 hrs) in healthy human at 900 mg, po administered as a single dose measured on day 5 post compound dose", "assay_type": "ADME, organism-based", "conditions": "in vivo", "procedure,_shortened": "(§3)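 Healthy volunteers took oral RPT 900 mg thrice weekly, alongside MXF 400 mg daily, after a 750-kcal breakfast. Plasma was sampled over 48 h after the first RPT dose (day 5) and over 72 h after the seventh dose (day 19). RPT was measured by validated HPLC-UV with a trimipramine internal standard. Parameters were derived noncompartmentally, with AUC over 48 h, and compared as day 19/day 5 geometric mean ratios with 90% CI.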"}, "[15]": {"assay": "Tmax in healthy human at 900 mg, po thrice weekly measured on day 19 post compound dose by HPLC", "assay_type": "ADME, organism-based", "conditions": "in vivo", "procedure,_shortened": "as §3"}, "[16]": {"assay": "Half life in healthy human at 900 mg, po administered as a single dose measured on day 5 post compound dose by HPLC", "assay_type": "ADME, organism-based", "conditions": "in vivo", "procedure,_shortened": "as §1"}, "[17]": {"tested_on": "Homo sapiens", "assay": "Ratio of Half life in healthy human at 900 mg, po thrice weekly measured on day 19 post compound dose to Half life in healthy human at 900 mg, po administered as a single dose measured on day 5", "conditions": "in vivo"}, "[18]": {"tested_on": "Homo sapiens", "assay": "Ratio of Cmax in healthy human at 900 mg, po thrice weekly measured on day 19 post compound dose to Cmax in healthy human at 900 mg, po administered as a single dose measured on day 5", "conditions": "in vivo"}, "[19]": {"assay": "Half life in healthy human at 900 mg, po thrice weekly measured on day 19 post compound dose by HPLC", "assay_type": "ADME, organism-based", "conditions": "in vivo", "procedure,_shortened": "as §1"}, "[20]": {"assay": "Apparent oral clearance in healthy human at 900 mg, po thrice weekly measured on day 19 post compound dose by HPLC", "assay_type": "ADME, organism-based", "conditions": "in vivo", "procedure,_shortened": "as §1"}, "[21]": {"assay": "Tmax in healthy human at 900 mg, po administered as a single dose measured on day 5 post compound dose by HPLC", "assay_type": "ADME, organism-based", "conditions": "in vivo", "procedure,_shortened": "as §3"}, "[22]": {"tested_on": "Homo sapiens", "assay": "Ratio of Tmax in healthy human at 900 mg, po thrice weekly measured on day 19 post compound dose to Tmax in healthy human at 900 mg, po administered as a single dose measured on day 5", "conditions": "in vivo"}, "[23]": {"tested_on": "Homo sapiens", "assay": "Ratio of Apparent oral clearance in healthy human at 900 mg, po thrice weekly measured on day 19 post compound dose to Apparent oral clearance in healthy human at 900 mg, po administered as a single dose measured on day 5", "conditions": "in vivo"}, "[24]": {"tested_on": "Homo sapiens", "assay": "Volume of distribution in healthy human at 900 mg, po thrice weekly measured on day 19 post compound dose by HPLC", "assay_type": "ADME, organism-based", "conditions": "in vivo", "procedure,_shortened": "as §1"}, "[25]": {"assay": "Apparent oral clearance in healthy human at 900 mg, po administered as a single dose measured on day 5 post compound dose by HPLC", "assay_type": "ADME, organism-based", "conditions": "in vivo", "procedure,_shortened": "as §1"}, "[26]": {"assay": "Cmax in healthy human at 900 mg, po administered as a single dose measured on day 5 post compound dose by HPLC", "assay_type": "ADME, organism-based", "parameters": "dose 900 mg, route oral", "conditions": "in vivo", "procedure,_shortened": "as §1"}, "[27]": {"assay": "AUC (0 to 48 hrs) in healthy human at 900 mg, po thrice weekly measured on day 19 post compound dose by HPLC", "assay_type": "ADME, organism-based", "parameters": "time < 48 hr, dose 900 mg, route oral", "conditions": "plasma", "procedure,_shortened": "as §1"}}}
{"compound": "COc1c(N2C[C@@H]3CCCN[C@@H]3C2)c(F)cc2c(=O)c(C(=O)O)cn(C3CC3)c12", "note": "[MOXIFLOXACIN]", "values": [{"measurement": "Activity", "setting": "[1]", "value": "Non-toxic"}, {"measurement": "AUC", "setting": "[2]", "value": 461.7, "unit": "µg·h/mL"}, {"measurement": "AUC at 24 h", "setting": "[3]", "value": 41.9, "unit": "µg·h/mL"}, {"measurement": "Tmax", "setting": "[4]", "value": 24.9, "unit": "h"}, {"measurement": "AUC at 24 h", "setting": "[5]", "value": 34.4, "unit": "µg·h/mL"}, {"measurement": "AUC", "setting": "[6]", "value": 369.9, "unit": "µg·h/mL"}, {"measurement": "Tmax", "setting": "[7]", "value": 2.37, "unit": "h"}, {"measurement": "Tmax", "setting": "[8]", "value": 2.6, "unit": "h"}, {"measurement": "Cmax", "setting": "[9]", "value": 3330, "unit": "ng/mL"}]}
{"compound": "CO[C@H]1/C=C/O[C@@]2(C)Oc3c(C)c(O)c4c(O)c(c(/C=N/N5CCN(C6CCCC6)CC5)c(O)c4c3C2=O)NC(=O)/C(C)=C\\C=C\\[C@H](C)[C@H](O)[C@@H](C)[C@@H](O)[C@@H](C)[C@H](OC(C)=O)[C@@H]1C", "note": "[RIFAPENTINE]", "values": [{"measurement": "AUC(0-t) at 48 h", "setting": "[10]", "value": 513, "unit": "µg·h/mL"}, {"measurement": "Vd", "setting": "[11]", "value": 40.7, "unit": "L"}, {"measurement": "Ratio", "setting": "[12]", "value": 1.07}, {"measurement": "Cmax", "setting": "[13]", "value": 21200, "unit": "ng/mL"}, {"measurement": "Ratio AUC", "setting": "[14]", "value": 0.8}, {"measurement": "Tmax", "setting": "[15]", "value": 4.77, "unit": "h"}, {"measurement": "half-life", "setting": "[16]", "value": 18.5, "unit": "h"}, {"measurement": "Ratio", "setting": "[17]", "value": 0.78}, {"measurement": "Ratio", "setting": "[18]", "value": 0.96}, {"measurement": "half-life", "setting": "[19]", "value": 14.8, "unit": "h"}, {"measurement": "CL/F", "setting": "[20]", "value": 36.2, "unit": "mL/min"}, {"measurement": "Tmax", "setting": "[21]", "value": 5.08, "unit": "h"}, {"measurement": "Ratio", "setting": "[22]", "value": 0.93}, {"measurement": "Ratio", "setting": "[23]", "value": 1.36}, {"measurement": "Vd", "setting": "[24]", "value": 43.7, "unit": "L"}, {"measurement": "CL/F", "setting": "[25]", "value": 26.5, "unit": "mL/min"}, {"measurement": "Cmax", "setting": "[26]", "value": 21900, "unit": "ng/mL"}, {"measurement": "AUC at 48 h", "setting": "[27]", "value": 410, "unit": "µg·h/mL"}]}
